Screening results (PubChem)
Most compounds without a hit are left out; they make up all but 3.5% or so of the library.
rRNA inh HTS: inhibits bacterial ribosomal RNA function over humanized ribosomes. E. coli WT GFP vs humanized-ribosome RFP mutants, fluorescence, 24 h; stronger effect = lower value; DMSO median 0, no signal -100. GFP signal change (wild-type ribosome), % (concentration not given with the values). 1.6% of 350,000 active. AID 720706;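 active = significant combined selectivity score with lowered wild-type GFP, culture density cut under 30%, mutant RFP and density less affected; inactive = any of these conditions unmet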
ERAP1 inh: ERAP1 (human) enzyme inhibition. recombinant ERAP1, Leu-AMC fluorescence, 60 min. inhibition, % at 10.7 µM. 0.15% of 340,000 active. AID 652197;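 active = mean replicate inhibition of at least 30%, or all replicates individually reaching that 30% level; inactive = mean below 30% and not every replicate reaching it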;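 also: 0% = neutral control wells and 100% = L-leucinethiol positive control wells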
Env fusion inh: HIV envelope-mediated fusion inhibition; AID 651610; HeLa-JRFL Env/CEM21 cell fusion, luciferase; 1.1% of 360,000 active; inhibition, % at 12.3 µM;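 active = mean replicate inhibition score of at least 50 and every replicate individually at or above 50; inconclusive = only one of the two criteria met; inactive = mean below 50 and not all replicates reaching 50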;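 also: 0% = plate neutral controls and 100% = maraviroc near 300 nM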
PGC1a acetyl inh: modulators of PGC1a acetylation. AID 651687. U2OS PGC1a acetylation, AlphaScreen anti-acetyl-lysine; with virally co-expressed GCN5 acetyltransferase. 0.17% of 350,000 active. inhibition, % at 15.6 µM;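 active = every replicate shows inhibition of at least 40%; inconclusive = mean inhibition at least 40% but some replicate below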;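 also: 0% = neutral control wells and 100% = positive control wells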
Cneo AK release: Cryptococcus neoformans lysis via adenylate kinase release; 0.2% of 360,000 active; C. neoformans lysis, adenylate kinase release luminescence, 4 h; normalised: neutral wells 0, clomiphene wells 100; lysis activity, % at 15 µM;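 active = mean lysis activity across replicates of at least 80%, whatever share of replicates individually reach that level; inactive = mean lysis activity below 80%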
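Material – Cryptococcus neoformans yeast cells · Quantity – 5 × 10^6 yeast cells/mL · Buffer or medium – YPD medium · Compound – single dose · Timing – 4 h static compound exposure, 37 °C, read 1 h post-reagent · Signal – adenylate kinase release luminescence · Read-out basis – lysis from increased AK signal · Benchmarks – Clomiphene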
FGF22 binding: shifts melting point of recombinant human FGF22 | Q9HCT0 | recombinant FGF22 thermal shift, SYPRO orange fluorescence; percent of sucrose octasulfate shift, DMSO zero | activity (Tm shift, normalised), % at 9.99 µM | 1.5% of 340,000 active | AID 651658;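 active = mean Tm shift, scaled 0 neutral to 100 positive control, at about 1.3% or above, every replicate too, limit read from the data; inconclusive = no clear call, values can overlap the other calls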
Target sequence (Q9HCT0 whole entry, looked up): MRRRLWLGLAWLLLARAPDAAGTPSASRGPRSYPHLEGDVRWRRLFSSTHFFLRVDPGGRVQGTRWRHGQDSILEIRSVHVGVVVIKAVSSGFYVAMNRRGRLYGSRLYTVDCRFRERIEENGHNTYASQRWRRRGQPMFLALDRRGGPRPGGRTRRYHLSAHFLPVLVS
HepG2 cytotox: cytotoxic compounds in HepG2 cells. shares compounds with rRNA inh HTS. activity change, negative = cytotoxicity, unspecified at 26 µM. 30 tested, under 10 active. HepG2 viability, ATP luminescence, 72 h;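 active = compounds whose fitted half-maximal signal-loss concentration is at most twice their highest valid dose; inconclusive = flat curve with 30 to 70% signal loss, or poor fit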
AID977621: growth inhibition of wild-type GFP E. coli, dose response, H69 mutant RFP, cherry-pick; shares compounds with rRNA inh HTS; E. coli wild-type GFP strain growth, fluorescence, 24 h; activity change, negative = inhibition at 50 µM; 1,900 tested, under 10 active; AID 977621;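 active = Wild-type ribosome reporter drop at least double the humanized mutant ribosome reporter drop, growth loss under a set limit; inconclusive = no clear call, values can overlap the other calls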;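 also: wild-type GFP and H69 mutant RFP strains grown together 50/50 in each well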
AID977628: E. coli growth inhibition, wild-type GFP versus h24 humanized RFP strain, dose response, h24 mutant RFP vs wild-type GFP, cherry-pick; shares compounds with rRNA inh HTS; E. coli WT GFP strain growth, fluorescence, 24 h; activity change, negative = inhibition at 50 µM; 1,900 tested, under 10 active;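 active = compound lowering the normal-ribosome reporter at least twice as much as the humanized-ribosome reporter, growth loss under a set limit; inconclusive = no clear call, values can overlap the other calls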;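 also: wild-type GFP and h24 humanized RFP strains co-cultured 1 to 1 per well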
Numbers without * were called inactive; ? = inconclusive; / = no result shown; ! = repeats disagree; [ ] = another dose, or the depositor's remark.

SMILES	rRNA inh HTS	ERAP1 inh	Env fusion inh	PGC1a acetyl inh	Cneo AK release	FGF22 binding	AID977621	AID977628	others
C[C@H]1CN([C@@H](C)CO)C(=O)CCCn2cc(nn2)CO[C@@H]1CN(C)C(=O)c1ccccc1	-1	1	-4	-13	-3	0	/	/
CNCCCNC(=O)c1ccc(/C=N/O)nc1	22	0	13	/	/	0	/	/
CSc1ccccc1OCc1cc(C(=O)N(C)Cc2nonc2C)no1	-30*	5	-54	-2	0	0	-14	-12
Cc1cc([N+](=O)[O-])nn1CC(=O)Nc1cc(F)ccc1F	-18*	/	-5	/	/	0	-16	?
O=C(Nc1ccc(F)cc1)C(c1ccccc1)N1CCN(S(=O)(=O)c2c(F)cccc2F)CC1 (stereo unspecified)	/	/	-15	/	-1	/	/	/
CN(C)c1ccc(-c2nnn(Cc3ccccc3Br)n2)cc1	-19*	-1	/	-28	-1	0	?	/
CC(C)Cn1c(=O)c(C(=O)Nc2cnccn2)c(O)c2ccccc21	/	/	/	/	1	/	/	/
Cc1[nH]c(=S)sc1Cc1ccc(Cl)c(Cl)c1	-40*	6	-6	/	/	0	/	/	HepG2 cytotox=10
CCOC(=O)C1(CCCc2ccccc2)CCN(C(=O)CCn2cncn2)CC1	-20*	-1	31	1	/	0	-4.1	-11
Cc1nc2ccn(Cc3ccccc3)c(=O)c2cc1C(=O)N1CCN(c2ccc(F)cc2)CC1	-28	1	0	-2	1	0	/	/
O=C(Nc1ccccc1N1CCOCC1)C1CCCCN1S(=O)(=O)c1ccccc1 (stereo unspecified)	-31*	1	4	-9	/	0	-11	-17
COc1ccccc1C(=O)COC(=O)c1cccs1	-24*	0	?	6	-3	1	-25	-18
Cc1noc(C)c1NC(=O)Nc1ccc2c(c1)C(=O)N([C@H](C)CO)C[C@H](C)[C@H](CN(C)C(=O)Nc1ccc3c(c1)OCO3)OCCCC[C@H](C)O2	0	0	15[16.7 µM]	-10	1	0	-1.4	12
COc1ccc(CCCc2nc3ccccc3[nH]2)cc1	-22*	/	-48	6	/	0	-5.8	?
Cc1cc(C(N)=O)nn1-c1c(Cl)cc(Cl)cc1Cl	-31*	0	-9	1	/	0	-3.5	/
C(=C/c1nccc2c1[nH]c1ccccc12)/c1ccc2c(c1)OCO2	-37*	-3	-15	-18	-1	0	12	-2.2
COc1cccc(C(=O)NC(C)c2ccc(Br)cc2)c1 (stereo unspecified)	-27*	2	0	/	/	0	-15	-11
Cc1noc(C)c1NC(=O)N(C)C[C@@H]1Oc2ccc(NC(=O)CCC(F)(F)F)cc2C(=O)N([C@@H](C)CO)C[C@@H]1C	-1	-3	-8[16.7 µM]	4	-7	1	/	/
CN(Cc1ccc(F)cc1)C(=O)CN1CCN(S(=O)(=O)c2ccc3c(c2)OCCCO3)CC1	-18*	4	12	/	-3	0	/	?
COc1ccc(-c2csc(NC(=O)c3ccccc3S(C)(=O)=O)n2)cc1	-36*	-3	15	-5	/	0	-6.3	?
COc1cc(OC)cc(C(=O)N[C@H](C(=O)OCC(=O)Nc2ccc(F)c(F)c2F)C(C)C)c1	-20*	-3	24	2	4	0	?	/
CCS(=O)(=O)N1CCN(c2ccnc3cc(Cl)ccc23)CC1	-21*	0	-3	24	1	0	-4.3	/
CCOC(=O)c1cc2sccc2n1CC(=O)c1ccc2c(c1)OCCO2	-14	0	/	-17	0	0	/	/
NS(=O)(=O)c1ccc(CCNC(=O)CCCn2c(=O)[nH]c3ccc(Br)cc3c2=O)cc1	20	-2	5	/	/	0	/	/
CCn1c(-c2cc(-c3ccc(OC(C)C)cc3)nc3ccccc23)n[nH]c1=S	-28*	-4	/	14	-15	0	/	?
SMILES	rRNA inh HTS	ERAP1 inh	Env fusion inh	PGC1a acetyl inh	Cneo AK release	FGF22 binding	AID977621	AID977628	others
N#Cc1nc(COc2cccc(Cl)c2)oc1N1CCCC1	-33*	4	0	4	1	0	-9.6	-9.9
O=C(CN1C(=O)NC(Cc2ccccc2)C1=O)Nc1ccc(F)cc1 (stereo unspecified)	/	/	-44	/	-3	/	/	/
CC(C)(C)S(=O)(=O)Cc1nc(-c2ccc(Cl)c(Cl)c2)cs1	-15*	2	-7	/	/	0	-1	-2.6
O=[N+]([O-])c1ccc(-[n+]2nc(-c3ccccc3)nn2-c2ccccc2)cc1	-22*	1	12	/	1	0	/	?
CC(=O)Nc1ccc(NC(=O)c2ccc3c(c2)CCN3S(C)(=O)=O)cc1	4	8	4	-2	0	0	/	/
COc1ccc(OCCC(=O)OCC(=O)NCCC2=CCCCC2)cc1	-24*	0	-10	/	/	41	-13	-9.7
NC(=O)c1cc(NC(=O)c2cc(Br)c(Br)s2)cc(C(N)=O)c1	-24*	7	0	/	/	43*	/	?
Cc1nn(CC(=O)c2ccc(Br)s2)c(C)c1[N+](=O)[O-]	-21*	1	-3	-10	3	0	5.2	-4.5
Cc1cc2c(c(=O)o1)C1(C)CC(C)(O2)c2c(cc(C)oc2=O)O1	/	1	9	/	/	0	/	/
Cc1cccc(NC(=O)CCN2CCCCC2)c1	8	-2	-27	1	1	0	/	/
O=Cc1ccccc1OCCCOc1cccc2cccnc12	-3	7	-29	-7	-1	0	/	/
C[C@@H]1CN([C@@H](C)CO)S(=O)(=O)c2ccc(Br)cc2O[C@H]1CN(C)C(=O)c1ccccc1	-18*!	0	6	-1	-3	0	5.3	-5
COC(=O)[C@@]1(Cc2ccc(F)cc2)[C@H]2c3cc(C(=O)N(C)C)n(Cc4c(CO)[nH]cc(C)c4=O)c3C[C@H]2CN1C(=O)c1ccccc1	9	-2	-36	/	/	0	/	/
CN(C)S(=O)(=O)c1cccc(NC(=O)c2cc3c(cc2Cl)N2CCCCCC2=NS3(=O)=O)c1	-4	-7	-1	/	/	42	/	/
COC(=O)CNC(=O)CSc1nnc2cc(C)c3ccccc3n12	1	2	4	-1	4	0	/	/
O=C(Cc1cccc(NC(=O)C2CCCN(C(=O)CCc3ccccc3)C2)c1)Nc1cccc(C(=O)N2CCCC2)c1 (stereo unspecified)	-19*	/	-7	-3	0	0	?	/
Cc1noc(C)c1NC(=O)Nc1ccc2c(c1)C(=O)N([C@H](C)CO)C[C@@H](C)[C@@H](CN(C)C(=O)Nc1ccc3c(c1)OCO3)OCCCC[C@@H](C)O2	-41*	-2	10[16.7 µM]	1	-1	0	/	?	HepG2 cytotox=18
COc1ccc(Cl)cc1N(CC(=O)Nc1ccc2c(c1)OCO2)S(C)(=O)=O	/	/	-23	-6	-1	/	/	/
